Assay results taken from ChEMBL document CHEMBL1629527, “In vitro antifungal activities of bis(alkylpyridinium)alkane compounds against pathogenic yeasts and molds” (Antimicrob Agents Chemother, 2010).

Legend:
Pichia kudriavzevii [1] = test: Antifungal activity against Candida krusei after 24 to 72 hrs by broth microdilution method; type: functional
Method in brief: (§1)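 Broth microdilution MIC per CLSI M27-A3 (yeasts) or M38-A2 (molds). RPMI 1640 with L-glutamine, without bicarbonate, buffered to pH 7.0 with 0.165 M MOPS. Final test range for the compounds was 0.175–87.5 μM. Incubation at 35°C with visual reading at 24–72 h. MIC was the lowest concentration giving 100% inhibition versus the growth control (azoles 50% or 100%, by organism). Each isolate was run in duplicate in two independent experiments.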

Cryptococcus neoformans [2] = test: Antifungal activity against Cryptococcus neoformans 05-202523 after 24 to 72 hrs by broth microdilution method; type: functional; method in brief: as §1
Candida tropicalis [3] = test: Antifungal activity against Candida tropicalis after 24 to 72 hrs by broth microdilution method; type: functional; method in brief: as §1
Aspergillus flavus [4] = test: Antifungal activity against Aspergillus flavus ATCC 204304 after 24 to 72 hrs by broth microdilution method; type: functional; method in brief: as §1
[5] = system: Meyerozyma guilliermondii; test: Antifungal activity against Candida guilliermondii after 48 to 72 hrs; type: functional; conditions: for MFC: Meyerozyma guilliermondii
Method in brief: (§2)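 MFC: after the MIC read, 30-μl aliquots from each well without visible growth were plated onto Sabouraud dextrose agar and incubated at 35°C. Reading was at 48–72 h for yeasts and up to 7 days for molds. MFC was the lowest concentration with no colonies.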

Lichtheimia corymbifera = test: Antifungal activity against Absidia corymbifera 04-200170 after 24 to 72 hrs by broth microdilution method; type: functional; method in brief: as §1
Pichia kudriavzevii [6] = test: Antifungal activity against Candida krusei 04-202328 after 24 to 72 hrs by broth microdilution method; type: functional; method in brief: as §1
Candida parapsilosis [7] = test: Antifungal activity against Candida parapsilosis after 48 to 72 hrs; type: functional; conditions: for MFC: Lodderomyces parapsilosis; method in brief: as §2
Nakaseomyces glabratus [8] = test: Antifungal activity against Candida glabrata 04-202345 after 24 to 72 hrs by broth microdilution method; type: functional; method in brief: as §1
[9] = Toxicity against human erythrocytes assessed as hemolysis; type: cell-based, Erythrocyte
[10] = system: Meyerozyma guilliermondii; test: Antifungal activity against Candida guilliermondii after 24 to 72 hrs by broth microdilution method; type: functional; method in brief: as §1
Cryptococcus neoformans [11] = test: Antifungal activity against Cryptococcus neoformans after 24 to 72 hrs by broth microdilution method; type: functional; method in brief: as §1
Candida albicans [12] = test: Antifungal activity against Candida albicans after 48 to 72 hrs; type: functional; conditions: for MFC: Candida albicans; method in brief: as §2
Nakaseomyces glabratus [13] = test: Antifungal activity against Candida glabrata after 24 to 72 hrs by broth microdilution method; type: functional; method in brief: as §1
[14] = system: Cryptococcus gattii species complex; test: Antifungal activity against Cryptococcus gattii after 24 to 72 hrs by broth microdilution method; type: functional, Cryptococcus bacillisporus; method in brief: as §1
Clavispora lusitaniae = test: Antifungal activity against Candida lusitaniae after 24 to 72 hrs by broth microdilution method; type: functional; method in brief: as §1
[15] = system: Cryptococcus gattii species complex; test: Antifungal activity against Cryptococcus gattii 05-200122 after 24 to 72 hrs by broth microdilution method; type: functional, Cryptococcus bacillisporus; method in brief: as §1
[16] = Antifungal activity against Exophiala jeanselmei 03-200268 after 24 to 72 hrs by broth microdilution method; type: functional; method in brief: as §1
Cryptococcus neoformans [17] = test: Antifungal activity against Cryptococcus neoformans ATCC 90112 after 24 to 72 hrs by broth microdilution method; type: functional; method in brief: as §1
Rhizopus arrhizus [18] = test: Antifungal activity against Rhizopus oryzae 05-203111 after 24 to 72 hrs by broth microdilution method; type: functional
Method in brief: (§3)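 Mold isolates subcultured on potato dextrose agar, then tested by CLSI M38-A2 broth microdilution in RPMI 1640 (L-glutamine, no bicarbonate) buffered to pH 7.0 with 0.165 M MOPS. Compounds were dissolved in water and tested at a final 0.175–87.5 μM. Plates were incubated at 35°C. MIC was read visually as the lowest concentration giving 100% inhibition versus the growth control. Each isolate was run in duplicate in two independent experiments.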

Candida albicans [19] = test: Antifungal activity against Candida albicans after 24 to 72 hrs by broth microdilution method; type: functional
Method in brief: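 CLSI M27-A3 broth microdilution for yeasts in RPMI 1640 with L-glutamine and no bicarbonate, buffered with 0.165 M MOPS to pH 7.0. Compounds were dissolved in water and tested at 0.175–87.5 μM final, 35°C. MIC was read visually at 24–72 h as 100% inhibition versus growth control. For MFC, 30 μl from clear wells went onto SDA at 35°C for 48–72 h, reading the lowest concentration without colonies. Duplicates, two independent runs.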

Rhizopus arrhizus [20] = test: Antifungal activity against Rhizopus oryzae 05-203111 after 48 to 72 hrs; type: functional
Method in brief: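 After the broth microdilution MIC read, suspension from every well without visible growth was plated onto Sabouraud dextrose agar and incubated at 35°C, up to 7 days for molds. MFC was taken as the lowest drug concentration with no colonies.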

Cryptococcus neoformans [21] = test: Antifungal activity against Cryptococcus neoformans 05-202523 after 48 to 72 hrs; type: functional; method in brief: as §2
Candida albicans [22] = test: Antifungal activity against Candida albicans ATCC 90028 after 24 to 72 hrs by broth microdilution method; type: functional; method in brief: as §1
Pichia kudriavzevii [23] = test: Antifungal activity against Candida krusei ATCC 6258 after 24 to 72 hrs by broth microdilution method; type: functional; method in brief: as §1
Candida parapsilosis [24] = test: Antifungal activity against Candida parapsilosis 04-202398 after 24 to 72 hrs by broth microdilution method; type: functional; conditions: Lodderomyces parapsilosis; method in brief: as §1
Aspergillus terreus = test: Antifungal activity against Aspergillus terreus 05-202844 after 24 to 72 hrs by broth microdilution method; type: functional; method in brief: as §1
Exophiala spinifera = test: Antifungal activity against Exophiala spinifera 03-200803 after 24 to 72 hrs by broth microdilution method; type: functional; method in brief: as §3
Fusarium solani = test: Antifungal activity against Fusarium solani 04-203102 after 24 to 72 hrs by broth microdilution method; type: functional; method in brief: as §3
[25] = Antifungal activity against Paecilomyces lilacinus 05-200601 after 24 to 72 hrs by broth microdilution method; type: functional; conditions: Purpureocillium lilacinum; method in brief: as §3
Aspergillus fumigatus = test: Antifungal activity against Aspergillus fumigatus 05-203114 after 24 to 72 hrs by broth microdilution method; type: functional; method in brief: as §1
Candida tropicalis [26] = test: Antifungal activity against Candida tropicalis 04-202361 after 24 to 72 hrs by broth microdilution method; type: functional; method in brief: as §1
Aspergillus flavus [27] = test: Antifungal activity against Aspergillus flavus 05-203758 after 24 to 72 hrs by broth microdilution method; type: functional; method in brief: as §1
Lomentospora prolificans = test: Antifungal activity against Scedosporium prolificans 05-203060 after 24 to 72 hrs by broth microdilution method; type: functional; method in brief: as §3
Candida dubliniensis = test: Antifungal activity against Candida dubliniensis after 24 to 72 hrs by broth microdilution method; type: functional; method in brief: as §1

Compound: C=CCCCc1cc[n+](CCCCCCCCCCCC[n+]2ccc(CCCC=C)cc2)cc1.[Cl-].[Cl-]
- MIC (Pichia kudriavzevii [1]): 3.38 µg/mL
- MIC50 (Pichia kudriavzevii [1]): 2.94 µg/mL
- MIC90 (Pichia kudriavzevii [1]): 5.87 µg/mL
- MIC (Cryptococcus neoformans [2]): 11.8 µg/mL
- MIC (Candida tropicalis [3]): 0.746 µg/mL
- MIC50 (Candida tropicalis [3]): 0.75 µg/mL
- MIC90 (Candida tropicalis [3]): 1.47 µg/mL
- MIC (Aspergillus flavus [4]): > 47.3 µg/mL
- MFC50 [5]: 1.47 µg/mL
- MFC90 [5]: 5.87 µg/mL
- MFC [5]: 0.75 µg/mL
- MIC (Lichtheimia corymbifera): > 47.3 µg/mL
- MIC (Pichia kudriavzevii [6]): 11.8 µg/mL
- MFC50 (Candida parapsilosis [7]): 23.5 µg/mL
- MFC90 (Candida parapsilosis [7]): 23.5 µg/mL
- MFC (Candida parapsilosis [7]): 23.5 µg/mL
- MIC (Nakaseomyces glabratus [8]): 1.5 µg/mL
- HC50 [9]: > 129 µM
- IC50 [9]: > 48 µM
- MIC [10]: 1.69 µg/mL
- MIC50 [10]: 1.47 µg/mL
- MIC90 [10]: 1.47 µg/mL
- MIC (Cryptococcus neoformans [11]): 3.83 µg/mL
- MIC50 (Cryptococcus neoformans [11]): 2.94 µg/mL
- MIC90 (Cryptococcus neoformans [11]): 5.87 µg/mL
- MFC50 (Candida albicans [12]): 1.47 µg/mL
- MFC90 (Candida albicans [12]): 1.47 µg/mL
- MFC (Candida albicans [12]): 0.75 µg/mL
- MIC (Nakaseomyces glabratus [13]): 0.975 µg/mL
- MIC50 (Nakaseomyces glabratus [13]): 1.47 µg/mL
- MIC90 (Nakaseomyces glabratus [13]): 1.47 µg/mL
- MIC [14]: 1.81 µg/mL
- MIC50 [14]: 1.48 µg/mL
- MIC90 [14]: 2.94 µg/mL
- MIC (Clavispora lusitaniae): 2.74 µg/mL
- MIC50 (Clavispora lusitaniae): 2.93 µg/mL
- MIC90 (Clavispora lusitaniae): 2.93 µg/mL
- MIC [15]: 1.48 µg/mL
- MIC [16]: 5.9 µg/mL
- MIC (Cryptococcus neoformans [17]): 11.8 µg/mL
- MIC (Rhizopus arrhizus [18]): 5.9 µg/mL
- MIC (Candida albicans [19]): 1.28 µg/mL
- MIC50 (Candida albicans [19]): 1.47 µg/mL
- MIC90 (Candida albicans [19]): 1.47 µg/mL
- MFC (Rhizopus arrhizus [20]): 23.7 µg/mL
- MFC (Cryptococcus neoformans [21]): 23.7 µg/mL
- MIC (Candida albicans [22]): 1.48 µg/mL
- MIC (Pichia kudriavzevii [23]): 5.9 µg/mL
- MIC (Candida parapsilosis [24]): 47.3 µg/mL
- MIC (Aspergillus terreus): 1.48 µg/mL
- MIC (Exophiala spinifera): 0.74 µg/mL
- MIC (Fusarium solani): 47.3 µg/mL
- MIC [25]: > 47.3 µg/mL
- MIC (Aspergillus fumigatus): > 47.3 µg/mL
- MIC (Candida tropicalis [26]): 1.48 µg/mL
- MIC (Aspergillus flavus [27]): > 47.3 µg/mL
- MIC (Lomentospora prolificans): 1.48 µg/mL
- MIC (Candida dubliniensis): 2.22 µg/mL
- MIC50 (Candida dubliniensis): 1.47 µg/mL
- MIC90 (Candida dubliniensis): 2.93 µg/mL

Compound: CCCCCc1cc[n+](CCCCCCCCCCCC[n+]2ccc(CCCCC)c(C)c2)cc1C.[Cl-].[Cl-]
- MIC (Pichia kudriavzevii [1]): 3.12 µg/mL
- MIC50 (Pichia kudriavzevii [1]): 3.11 µg/mL
- MIC90 (Pichia kudriavzevii [1]): 6.22 µg/mL
- MIC (Cryptococcus neoformans [2]): 12.7 µg/mL
- MIC (Candida tropicalis [3]): 0.79 µg/mL
- MIC50 (Candida tropicalis [3]): 0.79 µg/mL
- MIC90 (Candida tropicalis [3]): 0.79 µg/mL
- MIC (Aspergillus flavus [4]): 12.7 µg/mL
- MFC50 [5]: 0.79 µg/mL
- MFC90 [5]: 1.56 µg/mL
- MFC [5]: 0.39 µg/mL
- MIC (Lichtheimia corymbifera): 50.7 µg/mL
- MIC (Pichia kudriavzevii [6]): 6.3 µg/mL
- MFC50 (Candida parapsilosis [7]): 49.5 µg/mL
- MFC90 (Candida parapsilosis [7]): 49.5 µg/mL
- MFC (Candida parapsilosis [7]): 49.5 µg/mL
- MIC (Nakaseomyces glabratus [8]): 0.79 µg/mL
- HC50 [9]: > 129 µM
- IC50 [9]: > 48 µM
- MIC [10]: 0.903 µg/mL
- MIC50 [10]: 0.79 µg/mL
- MIC90 [10]: 1.56 µg/mL
- MIC (Cryptococcus neoformans [11]): 1.28 µg/mL
- MIC50 (Cryptococcus neoformans [11]): 0.79 µg/mL
- MIC90 (Cryptococcus neoformans [11]): 3.11 µg/mL
- MFC50 (Candida albicans [12]): 1.56 µg/mL
- MFC90 (Candida albicans [12]): 1.56 µg/mL
- MFC (Candida albicans [12]): 0.79 µg/mL
- MIC (Nakaseomyces glabratus [13]): 0.642 µg/mL
- MIC50 (Nakaseomyces glabratus [13]): 0.79 µg/mL
- MIC90 (Nakaseomyces glabratus [13]): 0.79 µg/mL
- MIC [14]: 0.79 µg/mL
- MIC50 [14]: 0.79 µg/mL
- MIC90 [14]: 0.79 µg/mL
- MIC (Clavispora lusitaniae): 2.71 µg/mL
- MIC50 (Clavispora lusitaniae): 3.11 µg/mL
- MIC90 (Clavispora lusitaniae): 3.11 µg/mL
- MIC [15]: 0.79 µg/mL
- MIC [16]: 1.58 µg/mL
- MIC (Cryptococcus neoformans [17]): 0.79 µg/mL
- MIC (Rhizopus arrhizus [18]): 1.58 µg/mL
- MIC (Candida albicans [19]): 1.36 µg/mL
- MIC50 (Candida albicans [19]): 1.56 µg/mL
- MIC90 (Candida albicans [19]): 1.56 µg/mL
- MFC (Rhizopus arrhizus [20]): 6.3 µg/mL
- MFC (Cryptococcus neoformans [21]): 25.3 µg/mL
- MIC (Candida albicans [22]): 1.58 µg/mL
- MIC (Pichia kudriavzevii [23]): 6.3 µg/mL
- MIC (Candida parapsilosis [24]): 25.3 µg/mL
- MIC (Aspergillus terreus): 0.7 µg/mL
- MIC (Exophiala spinifera): 0.79 µg/mL
- MIC (Fusarium solani): 12.7 µg/mL
- MIC [25]: > 50.7 µg/mL
- MIC (Aspergillus fumigatus): 25.3 µg/mL
- MIC (Candida tropicalis [26]): 0.79 µg/mL
- MIC (Aspergillus flavus [27]): 25.3 µg/mL
- MIC (Lomentospora prolificans): 1.58 µg/mL
- MIC (Candida dubliniensis): 0.908 µg/mL
- MIC50 (Candida dubliniensis): 0.79 µg/mL
- MIC90 (Candida dubliniensis): 0.79 µg/mL
